S1P1 ag-PAM: S1P1 agonists and agonism potentiators, primary screen, cell-based, primary and confirmation screens, CRE-bla reporter. activation, % at 9.5 µM. hit rate 0.57% among 56,000. S1P1 CRE-bla cells, forskolin, beta-lactamase FRET, potentiator mode; S1P1 agonist co-added at EC20, 2 nM; 100% = saturating reference agonist, 0% = basal;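 active means activation above a cutoff set at the mean activation of all tested compounds plus 3 SD, cut at about 54% in these data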;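 further: forskolin at 4 µM as EC80 and the EC20 agonist is SEW2871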
S1P3 agonist: human S1P3 receptor agonists, primary screen, cell-based, primary and confirmation, NFAT-BLA reporter | AID 373, 2006 | activation, % at 4.5 µM | Sphingosine 1-phosphate receptor 3 (Homo sapiens), Q99500 | hit rate 0.1% among 60,000 | S1P3 NFAT-BLA reporter cells, agonism, FRET ratio; relative to 1 µM S1P, basal subtracted;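 active means activation above the screen-wide mean plus 3 SD, cut at about 4.5% in these data, passing the limit was not always enough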
Target sequence (Q99500 whole entry, looked up): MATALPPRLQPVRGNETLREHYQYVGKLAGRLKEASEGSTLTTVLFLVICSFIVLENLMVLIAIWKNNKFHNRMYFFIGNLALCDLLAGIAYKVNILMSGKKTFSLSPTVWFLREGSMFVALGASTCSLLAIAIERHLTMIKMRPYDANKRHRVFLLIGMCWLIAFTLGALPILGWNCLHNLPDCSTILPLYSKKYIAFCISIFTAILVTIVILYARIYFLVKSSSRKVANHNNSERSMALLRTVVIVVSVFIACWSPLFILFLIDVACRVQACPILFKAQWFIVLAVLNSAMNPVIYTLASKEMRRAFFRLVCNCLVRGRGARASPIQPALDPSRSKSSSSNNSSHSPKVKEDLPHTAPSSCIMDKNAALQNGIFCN
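Assay system: stable CHO line with human S1P3, Gα16, NFAT-BLA reporter; Detection: FRET β-lactamase substrate fluorescence, excitation 405 nm, 460/535 nm emission ratio, background-subtracted; Read-out: percent activation versus median 1 µM S1P response, basal-subtracted, per plate; Incubation: cells plated overnight, compound 4 h 37 °C, substrate 2 h RT.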
HTR1A agonist: human 5-HT1a receptor agonists, primary screen, cell-based, CHO, Ga15 NFAT-bla reporter. 5-hydroxytryptamine receptor 1A (Homo sapiens), P08908. CHO 5-HT1a Ga15 NFAT-bla reporter, FRET ratio; 0% basal, 100% maximal reference agonist. activation, % at 10 µM. hit rate 0.56% among 65,000;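 active means activation above the screen-wide mean activation plus 3 SD, cut at about 19% in these data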
5HT1a antag: human 5-HT1a receptor antagonists, primary screen, cell-based, CHO, Ga15 NFAT-bla reporter; 5-hydroxytryptamine receptor 1A (Homo sapiens), P08908; CHO 5-HT1a Ga15 NFAT-bla reporter, antagonist mode; inhibition, % at 10 µM; hit rate 0.68% among 62,000;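 active means inhibition above the mean of all tested compounds plus 3 SD, cut at about 43% in these data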;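 further: receptor stimulated by 5-CT agonist at 100 nM near EC80; beta-lactamase reporter measured by ratiometric fluorescence of a cleavable substrate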
5HT1E antag: 5-HT1E receptor antagonists, primary screen, cell-based, HTS | 5-hydroxytryptamine receptor 1E (Homo sapiens), P28566 | CHO 5-HT1E Ga15 NFAT-bla reporter, FRET, antagonist | inhibition, % at 6 µM | hit rate 0.99% among 65,000 | AID 571, 2007;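 active means inhibition above a set limit, the mean inhibition across every tested compound plus 3 SD, cut at about 29% in these data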;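 further: signal is the 460 over 535 nm emission ratio of beta-lactamase substrate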
HTR1E agonist: 5-HT1E receptor agonists, primary screen, cell-based, HTS. CHO 5-HT1E Ga15 NFAT-bla reporter, FRET; 0% DMSO wells, 100% control agonist wells. activation, % at 6 µM. hit rate 0.69% among 65,000. AID 574, 2007;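 active means activation above a set limit, the screen-wide mean activation plus 3 SD, cut at about 8.5% in these data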
Large screens that a line does not name were inactive. An excerpt weighted towards active compounds, which were near 3% of everything screened.

CCOc1cccc(NC(=O)C2CC(=O)N(C)C2)c1 (stereo not given)	none (no result: S1P1 ag-PAM)
c1ccc(-c2ccc(-c3nc(-c4ccncc4)no3)cc2)cc1	S1P1 ag-PAM 84.7
CN1C(=O)NC(NC(=O)c2ccco2)(C(F)(F)F)C1=O (stereo not given)	none (no result: 5HT1a antag)
Cc1ccc2c(c1)C1OCCC1C1N2C(=O)C2C(C(=O)O)C3C=CC21O3 (stereo not given)	HTR1A agonist 20.5
Cn1c(=N)c(S(=O)(=O)c2ccccc2)cc2c(=O)n3ccccc3nc21	none
N=c1n(CCN2CCCCC2)c2ccccc2n1CC(O)c1cccc(Br)c1 (stereo not given)	5HT1a antag 54
Cc1ccc(NC(=O)Cn2nnc(C(=O)Nc3ccc(C)c(C)c3)c2N)cc1	5HT1E antag 36 (no result: S1P1 ag-PAM, S1P3 agonist)
CN1/C(=C/C(=O)c2nc(S(C)(=O)=O)ncc2Cl)C(C)(C)c2ccccc21	S1P1 ag-PAM 110.1, 5HT1a antag 62.3, 5HT1E antag 51.4
Cc1c(C)n(C(=O)CSc2ncn[nH]2)c2ccccc12	none
CC(=O)C1=C(C)NC(SCC(=O)c2ccc(Cl)c(Cl)c2)=C(C#N)C1c1ccco1 (stereo not given)	none
CN(C)CC(C(=O)c1ccccc1)c1ccccc1 (stereo not given)	5HT1a antag 76, 5HT1E antag 74
NC[C@@]12CCCC1C1CCC2C1 (stereo not given in full)	none
CC1=C(C(=O)OC2CCCC2)C(c2ccc(C)o2)C2=C(CC(c3cccs3)CC2=O)N1 (stereo not given)	5HT1a antag 44.6, 5HT1E antag 39.5
CCCn1c(NC(=O)c2ccccc2)nc2ccccc21	none
COc1cccc(C2C(C(=O)c3cc4ccccc4o3)=C(O)C(=O)N2c2cc(C)on2)c1OC (stereo not given)	none
Cc1noc(C(=O)NCc2cccnc2)c1Cl	none
Clc1cccc(-c2nn3c(-c4cccc(Cl)c4)nnc3s2)c1	none (no result: 5HT1a antag)
CCCSc1nnc2nc(C)cc(C)n12	none
CCOC(=O)Nc1ccc2c(c1)N(C(=O)CCN1CCOCC1)c1ccccc1S2=O (stereo not given)	5HT1a antag 51.9
NC(=O)c1cc2ccc(O)cc2oc1=Nc1ccccc1	HTR1A agonist 99, HTR1E agonist 50
COc1cccc(OC)c1OCC(O)CN1CCN(c2ccccc2)CC1 (stereo not given)	5HT1a antag 45.4
CC1=C(C#N)C(NC(=O)c2ccco2)(C(F)(F)F)C(=O)N1 (stereo not given)	HTR1E agonist 12.0
O=C(Nc1ccncc1)c1cc2ccccc2oc1=O	none
CCN(Cc1ccccc1)C(c1ccccn1)c1nnnn1C(C)(C)CC (stereo not given)	5HT1a antag 45.3
COC(=O)CC(=O)Cc1nc(N)nc(Nc2ccc(C)c(C)c2)n1	HTR1E agonist 52.4 (no result: 5HT1a antag)
COCCn1c(SCc2ccc(C(=O)OC)o2)nc2ccccc2c1=O	none
COc1ccc(C2C=C(c3ccc(Br)s3)Nc3ncnn32)cc1OC (stereo not given)	5HT1E antag 34
CCOc1ccccc1NC(=O)c1ccccc1-c1nc(-c2ccccc2)no1	5HT1a antag 46
CCOC(=O)CCNC(C)C1COc2ccccc2O1 (stereo not given)	none
Cc1ccc(CNC(=O)c2cc3c(=O)n4ccccc4nc3n(CC3CCCO3)c2=N)cc1 (stereo not given)	HTR1A agonist 32 (no result: 5HT1a antag)
CCOC(=O)c1[nH]c2ccc(OC)cc2c1NC(=O)CN1CCN(c2ccccn2)CC1	HTR1A agonist 28.6 (no result: 5HT1a antag)
COc1ccccc1N1CCN(CC(O)COc2cccc3ccccc23)CC1 (stereo not given)	none (no result: 5HT1a antag)
c1ccc(-c2oc3ncnc(NCCCn4ccnc4)c3c2-c2ccccc2)cc1	5HT1a antag 63, 5HT1E antag 29
Cc1cc2nc(-c3ccc(NC(=O)C(C)C)cc3)oc2cc1C	S1P1 ag-PAM 108
N#Cc1ccccc1Cn1c(=O)n(Cc2ccc(C(=O)NCc3ccco3)cc2)c(=O)c2ccccc21	none
CCOC(=O)Cc1csc(NC(=O)c2ccc3c(c2)OCO3)n1	none
O=C(NCCCN1CCCC1)c1cccc(N2CCCC2=O)c1	none (no result: S1P1 ag-PAM, S1P3 agonist)
CCCCP(=O)(CCCC)c1ccccc1C(=O)O	HTR1A agonist 252.4
Cn1cc(CN2CCN(c3ccccc3)CC2)c2ccccc21	HTR1E agonist 12 (no result: S1P1 ag-PAM, S1P3 agonist)
Cc1onc(-c2c(Cl)cccc2Cl)c1C(=O)N1CCc2ccccc21	S1P3 agonist 7.4
CCN1C(=O)OC2(CCCCC2)C1(C)O (stereo not given)	none
CCCCN(CC)Cc1ccc(CNC(=O)Nc2ccc(OC)cc2OC)o1	HTR1E agonist 52
Cc1cc(C(=O)Nc2sc(C)c(-c3ccc(F)cc3)c2C(N)=O)no1	S1P1 ag-PAM 101.6
Cc1ccc(-n2ncc(C#N)c2/N=C/N2CCOCC2)cc1	none (no result: S1P1 ag-PAM)
O=C(Nc1ccc2c(c1)OCO2)c1cccc2c1C(=O)N(Cc1cccnc1)C2	none
CCOC(=O)c1nnn(-c2nonc2N)c1CSc1ccc(C)cc1	none
COc1ccc(-c2nc(-c3ccccc3OC)no2)cc1OC	S1P1 ag-PAM 83
Nc1nnnn1/N=C/C=C/c1ccccc1	none
COCCNC(=O)CN1C(=O)CSc2cc(S(=O)(=O)N3CCCCCC3)ccc21	none
COc1cc(NC(=O)c2cccc3c2C(=O)N(Cc2cccnc2)C3)cc(OC)c1OC	5HT1E antag 30
Cc1ccc2cc(COC(=O)c3ccncc3)c(=O)[nH]c2c1	none
N#CCSc1nc2cc(C(=O)N3CCCC3)ccc2c(=O)n1Cc1ccccc1	none
CC(C)COC(=O)NCCCOC(=O)Nc1ccccc1	HTR1A agonist 224.5
O=C(NCCCN1CCCCC1)C1CCC(=O)N1CCc1ccccc1 (stereo not given)	none
CC(=O)C1C(c2ccc3ncccc3c2)NC(=O)NC1(O)C(F)(F)F (stereo not given)	none
Cn1c(C(=O)N2CCN(c3ccccn3)CC2)cc2c(=O)n(C)c3ccccc3c21	HTR1E agonist 21.3
Cc1[nH]c2ccc(Br)cc2c(=O)c1CN1CCCCC1	HTR1A agonist 104
CCS(=O)(=O)N1CCN(c2cccc(C)c2C)CC1	none
Cc1cc(-n2c(=O)c(C#N)cc3c(=O)n4cccc(C)c4nc32)no1	HTR1A agonist 49
